Laboratory results published in ChEMBL document CHEMBL1255221, “Synthesis and evaluation of selected key methyl ether derivatives of vancomycin aglycon” (2010).
Values after ≈ are worked out from the molar mass of the structure shown.

What was measured:
Format in all cases: functional
Staphylococcus aureus = test: Antimicrobial activity against Staphylococcus aureus ATCC 25923
Enterococcus faecalis [1] = test: Antimicrobial activity against vancomycin A-resistant Enterococcus faecalis BM 4166
How it was run: (§1)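 MIC measured in a microtiter plate-based antimicrobial assay, in μg/mL. VanA E. faecalis BM4166 is vancomycin- and teicoplanin-resistant; VanB E. faecalis ATCC 51299 is vancomycin-resistant and teicoplanin-sensitive. Both strains carry a vancomycin-inducible resistance pathway, switching from D-Ala-D-Ala to D-Ala-D-Lac cell-wall precursors on glycopeptide exposure.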

Enterococcus faecalis [2] = test: Antimicrobial activity against vancomycin B-resistant Enterococcus faecalis ATCC 51299; how it was run: as §1

SMILES | MIC (Staphylococcus aureus) [µg/mL] | MIC (Enterococcus faecalis [1]) [µg/mL] | MIC (Enterococcus faecalis [2]) [µg/mL]
CN[C@H](CC(C)C)C(=O)N[C@H]1C(=O)N[C@@H](CC(N)=O)C(=O)N[C@H]2C(=O)N[C@H]3C(=O)N[C@H](C(=O)N[C@@H](C(=O)O)c4cc(OC)cc(OC)c4-c4cc3ccc4OC)[C@H](O)c3ccc(c(Cl)c3)Oc3cc2cc(c3OC)Oc2ccc(cc2Cl)[C@H]1O | 1.25 (≈ 1.04 µM) | 80 (≈ 66.7 µM) | 2.5 (≈ 2.08 µM)
CN[C@H](CC(C)C)C(=O)N[C@H]1C(=O)N[C@@H](CC(N)=O)C(=O)N[C@H]2C(=O)N[C@H]3C(=O)N[C@H](C(=O)N[C@@H](C(=O)OC)c4cc(OC)cc(OC)c4-c4cc3ccc4OC)[C@H](O)c3ccc(c(Cl)c3)Oc3cc2cc(c3OC)Oc2ccc(cc2Cl)[C@H]1O | 1.25 (≈ 1.03 µM) | 40 (≈ 32.9 µM) | 1.25 (≈ 1.03 µM)
CN[C@@H](CC(C)C)C(=O)N[C@H]1C(=O)N[C@@H](CC(N)=O)C(=O)N[C@H]2C(=O)N[C@H]3C(=O)N[C@H](C(=O)N[C@@H](C(=O)O)c4cc(O)cc(O)c4-c4cc3ccc4O)[C@H](O)c3ccc(c(Cl)c3)Oc3cc2cc(c3O[C@@H]2O[C@H](CO)[C@@H](O)[C@H](O)[C@H]2O[C@H]2C[C@](C)(NCc3ccc(-c4ccc(Cl)cc4)cc3)[C@H](O)[C@H](C)O2)Oc2ccc(cc2Cl)[C@H]1O | 0.03 (≈ 0.0182 µM) | 10 (≈ 6.06 µM) | 0.03 (≈ 0.0182 µM)
CN[C@H](CC(C)C)C(=O)N[C@H]1C(=O)N[C@@H](CC(N)=O)C(=O)N[C@H]2C(=O)N[C@H]3C(=O)N[C@H](C(=O)N[C@@H](C(=O)O)c4cc(OC)cc(OC)c4-c4cc3ccc4O)[C@H](O)c3ccc(c(Cl)c3)Oc3cc2cc(c3O)Oc2ccc(cc2Cl)[C@H]1O | 10 (≈ 8.53 µM) | 640 (≈ 546 µM) | 120 (≈ 102 µM)
CN[C@H](CC(C)C)C(=O)N[C@H]1C(=O)N[C@@H](CC(N)=O)C(=O)N[C@H]2C(=O)N[C@H]3C(=O)N[C@H](C(=O)N[C@@H](C(=O)O)c4cc(OC)cc(O)c4-c4cc3ccc4OC)[C@H](O)c3ccc(c(Cl)c3)Oc3cc2cc(c3O)Oc2ccc(cc2Cl)[C@H]1O | 10 (≈ 8.53 µM) | 640 (≈ 546 µM) | 120 (≈ 102 µM)
CN[C@H](CC(C)C)C(=O)N[C@H]1C(=O)N[C@@H](CC(N)=O)C(=O)N[C@H]2C(=O)N[C@H]3C(=O)N[C@H](C(=O)N[C@@H](C(=O)O)c4cc(OC)cc(OC)c4-c4cc3ccc4OC)[C@H](O)c3ccc(c(Cl)c3)Oc3cc2cc(c3O)Oc2ccc(cc2Cl)[C@H]1O |  | 640 (≈ 540 µM) | 10 (≈ 8.43 µM)
CN[C@H](CC(C)C)C(=O)N[C@H]1C(=O)N[C@@H](CC(N)=O)C(=O)N[C@H]2C(=O)N[C@H]3C(=O)N[C@H](C(=O)N[C@@H](C(=O)O)c4cc(O)cc(O)c4-c4cc3ccc4O)[C@H](O)c3ccc(c(Cl)c3)Oc3cc2cc(c3OC)Oc2ccc(cc2Cl)[C@H]1O | 1.25 (≈ 1.08 µM) | 240 (≈ 207 µM) | 40 (≈ 34.5 µM)
CN[C@H](CC(C)C)C(=O)N[C@H]1C(=O)N[C@@H](CC(N)=O)C(=O)N[C@H]2C(=O)N[C@H]3C(=O)N[C@H](C(=O)N[C@H](C(=O)O)c4cc(O)cc(O)c4-c4cc3ccc4O)[C@H](O)c3ccc(c(Cl)c3)Oc3cc2cc(c3O)Oc2ccc(cc2Cl)[C@H]1O [VANCOMYCIN AGLYCON] | 0.6 (≈ 0.525 µM) | > 100 | > 40
CN[C@H](CC(C)C)C(=O)N[C@H]1C(=O)N[C@@H](CC(N)=O)C(=O)N[C@H]2C(=O)N[C@H]3C(=O)N[C@H](C(=O)N[C@H](C(=O)O)c4cc(O)cc(O)c4-c4cc3ccc4O)[C@H](O)c3ccc(c(Cl)c3)Oc3cc2cc(c3O[C@@H]2O[C@H](CO)[C@@H](O)[C@H](O)[C@H]2O[C@H]2C[C@](C)(N)[C@H](O)[C@H](C)O2)Oc2ccc(cc2Cl)[C@H]1O [VANCOMYCIN] |  | 2000 (≈ 1380 µM) | 120 (≈ 82.8 µM)
